# Assay results: ChEMBL document CHEMBL3763032, “Novel Small Molecule Inhibitors of Choline Kinase Identified by Fragment-Based Drug Discovery” (J Med Chem, 2016)
# Activity calls are given as the source filed them. The calls are words filed in the database; no cut-off is given here.
# What was measured:
# Choline kinase alpha [1] = target: T1, Choline kinase alpha (Homo sapiens, UniProt P35790)
# Target sequence in this assay (P35790 whole entry): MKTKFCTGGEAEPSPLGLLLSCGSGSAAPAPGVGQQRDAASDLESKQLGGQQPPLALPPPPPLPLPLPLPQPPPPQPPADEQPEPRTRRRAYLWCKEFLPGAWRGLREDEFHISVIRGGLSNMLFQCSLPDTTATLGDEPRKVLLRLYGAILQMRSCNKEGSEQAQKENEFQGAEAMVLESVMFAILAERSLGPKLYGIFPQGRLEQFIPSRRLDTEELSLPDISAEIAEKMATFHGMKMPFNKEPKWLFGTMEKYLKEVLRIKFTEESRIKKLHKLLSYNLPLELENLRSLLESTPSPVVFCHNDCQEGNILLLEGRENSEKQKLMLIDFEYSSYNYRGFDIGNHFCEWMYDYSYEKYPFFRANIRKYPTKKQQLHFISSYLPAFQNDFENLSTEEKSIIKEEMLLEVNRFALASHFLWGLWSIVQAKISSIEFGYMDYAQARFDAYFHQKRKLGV
# Choline kinase alpha [2] = target: T1, Choline kinase alpha; remark: listed apart in the source
# Target sequence in this assay (P35790 whole entry): as above
# Choline kinase alpha [3] = target: T1, Choline kinase alpha; experiment: Reversible binding affinity to human N-terminal truncated ChoKalpha1 (75 to 457 residues) ChoKalpha1 by STD NMR analysis
# In short: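 Saturation-transfer difference NMR primary screen. On-resonance irradiation was at 0.8 ppm and off-resonance at 30 ppm, with excitation-sculpting water suppression; 320 scans were averaged.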
# Target sequence in this assay (P35790 whole entry, looked up): as the sequence (P35790 whole entry) above
# MDA-MB-415 [4] = experiment: Induction of apoptosis in human MDA-MB-415 cells expressing ChoKalpha after 24 hrs by caspase-3/7 assay; type: functional, cell-based
# In short: (§1)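 Cells exposed to compounds for 24 h, then caspase activity measured with the Apo-ONE homogeneous caspase-3/7 assay. Apoptosis expressed as a percentage of vehicle-treated cells, from one representative experiment.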
# [5] = Cytotoxicity against human MCF12A cells after 72 hrs by CyQuant cell proliferation assay; type: cell-based, MCF-12A; details: for GI50 at 72 h: MCF12A cells; for %max: mcf-12a, 72 h
# In short: (§2)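 Cells from ATCC, used within 6 months, grown in the supplier-recommended medium. Treated with compound or vehicle for 72 h, then read by CyQuant proliferation kit. GI50 determined after correcting for cell count at time zero, with growth plotted as percent of vehicle-treated cells. Mean ±SD from ≥2 separate experiments.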
# [6] = Cytotoxicity against human MCF10A cells after 72 hrs by CyQuant cell proliferation assay; type: cell-based, MCF-10A; details: for GI50 at 72 h: MCF10A cells; for %max: mcf-10a, 72 h
# In short: as §2
# [7] = Effect on phosphocholine level in human MCF12A cells after 24 hrs by NMR analysis; type: ADME, cell-based; details: mcf-12a
# In short: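 Cells grown with increasing compound concentrations or vehicle (DMSO) for 24 h, then counted and checked for viability by Trypan blue exclusion. 5 ×10^6 viable cells washed twice in ice-cold d-PBS and extracted by vortexing 30 s in 6 mL ice-cold 100% methanol. Intracellular choline and phosphocholine quantified by NMR.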
# Choline kinase alpha [8] = target: T1, Choline kinase alpha; remark: listed apart in the source
# Target sequence in this assay (P35790 whole entry, looked up): as the sequence (P35790 whole entry) above
# Choline kinase alpha [9] = target: T1, Choline kinase alpha; experiment: Inhibition of ChoKalpha in human MDA-MB-415 cells assessed as reduction in phosphocholine level after 24 hrs by NMR analysis; type: cell-based
# Target sequence in this assay (P35790 whole entry): as above
# MDA-MB-468 [10] = experiment: Cytotoxicity against human MDA-MB-468 cells expressing ChoKalpha after 72 hrs by CyQuant cell proliferation assay; type: functional; details: for GI50: Homo sapiens, MDA-MB-468, 72 h
# In short: as §2
# MDA-MB-415 [11] = experiment: Cytotoxicity against human MDA-MB-415 cells expressing ChoKalpha after 72 hrs by CyQuant cell proliferation assay; type: functional; details: for GI50: Homo sapiens, MDA-MB-415, 72 h
# In short: as §2
# [12] = Induction of apoptosis in human MCF12A cells upto 40 uM after 24 hrs by caspase-3/7 assay; type: cell-based; details: mcf-12a
# In short: as §1
# [13] = Cytotoxicity against human MCF10A cells after 72 hrs by MTT assay; type: cell-based; details: MCF-10A
# MDA-MB-468 [14] = experiment: Cytotoxicity against human MDA-MB-468 cells after 72 hrs by MTT assay; type: functional, cell-based; details: MDA-MB-468, 72 h
# Choline kinase alpha [15] = target: T1, Choline kinase alpha; experiment: Inhibition of recombinant human ChoKalpha using choline as substrate by ultraviolet spectroscopic assay
# In short: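 Coupled ATP-regeneration assay with recombinant human ChoKα1 (N-terminal His tag, pET28a, >95% pure) at 10–50 nM monomer. A340 read over 10–30 min. Initial rates taken across 2-fold inhibitor dilutions and fitted to a dose–response model for IC50.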
# Target sequence in this assay (P35790 whole entry): as above
# Carbonic anhydrase 2 = Carbonic anhydrase 2 (Homo sapiens, UniProt P00918); experiment: Binding affinity to carbonic anhydrase2 (unknown origin) by surface plasmon resonance assay
# In short: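 Carbonic anhydrase II, used as the reference surface, amine-coupled at a density similar to the ChoKα1 surface. 25 °C, 2-fold dilution series (fragments top at 300 μM). Single-step kinetics (Biacore) or FastStep (SensiQ). Kd from 1:1 binding model fits.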
# Choline kinase alpha [16] = target: T1, Choline kinase alpha; experiment: Inhibition of ChoKalpha in human MDA-MB-468 cells assessed as reduction in phosphocholine level after 24 hrs by NMR analysis; type: cell-based
# Target sequence in this assay (P35790 whole entry): as above
SMILES,Kd (Choline kinase alpha [1]),IC50 (Choline kinase alpha [2]),Ka (Choline kinase alpha [8]),also measured
CN1CCCN(Cc2ccc(-c3ccc(C(F)(F)F)cc3)cc2)CC1,4 µM,2.6 µM,,
COc1ccc(-c2ccc(CN3CCCN(C)CC3)cc2)cc1,3.8 µM,1.43 µM,,
Cc1cc(O)cc(C)c1C#N,,,,Activity (Choline kinase alpha [3]): Active
CN(c1ccc(Cl)cc1)c1cc[n+](Cc2ccc(-c3ccc(C[n+]4ccc(N(C)c5ccc(Cl)cc5)c5ccccc54)cc3)cc2)c2ccccc12 [RSM-932A],,,,IC50 [13]: 7.1 µM; IC50 (MDA-MB-468 [14]): 2.4 µM
O[C@](CCc1ccccc1OC1CCOCC1)(c1ccccc1)C1CN2CCC1CC2 (some centres not stated),,,,IC50 (Choline kinase alpha [15]): 0.02 µM
CN1CCNCC(Cc2ccc3ncccc3c2)C1 (configuration not stated),7 µM,17.2 µM,,
CN1CCCN(Cc2ccc(-c3ccccc3)cc2)CC1,3.7 µM,1.48 µM,,
CN1CCCN(Cc2ccc3ccccc3c2)CC1,4.3 µM,2.6 µM,,
CN1CCCN(c2ccc(CO)cc2)CC1,194 µM,> 2000 µM,,
Nc1cc(C(F)(F)F)ncn1,630 µM,> 300 µM,,Kd (Carbonic anhydrase 2): 670 µM
COC(=O)c1ccc(-c2ccc(CN3CCCN(C)CC3)cc2)cc1,2.4 µM,4.95 µM,,
CN1CCCN(Cc2ccc3ncccc3c2)CC1,4 µM,3.9 µM,,
O=C(N1CCCCCC1)N1CCNCC1,340 µM,> 300 µM,,Kd (Carbonic anhydrase 2): 1400 µM
CN1CCCN(Cc2ccc(CN)cc2)CC1,132 µM,87 µM,,Kd (Carbonic anhydrase 2): 490 µM

# Second part, led by results:
Kd (Choline kinase alpha [1]),IC50 (Choline kinase alpha [2]),Ka (Choline kinase alpha [8]),SMILES,also measured
0.099 µM,0.085 µM,112000 M⁻¹ s⁻¹,CN1CCCN(Cc2ccc(-c3ccc(CN4CCCN(C)CC4)cc3C#N)c(F)c2)CC1,Activity (MDA-MB-415 [4]): Active; GI50 at 72 h [5]: > 40 µM; %max [5]: 51%; GI50 at 72 h [6]: 18 µM; %max [6]: 99%; Activity [7]: Non-toxic; IC50 (Choline kinase alpha [9]): 0.75 µM; %max (MDA-MB-468 [10]): 139%; GI50 (MDA-MB-468 [10]): 7 µM; %max (MDA-MB-415 [11]): 189%; GI50 (MDA-MB-415 [11]): 2 µM; Activity [12]: Non-toxic
0.021 µM,0.233 µM,718000 M⁻¹ s⁻¹,CN1CCCN(Cc2ccc(-c3ccc(CN4CCCN(C)CC4)c(F)c3F)cc2)CC1,
0.211 µM,0.165 µM,93000 M⁻¹ s⁻¹,CN1CCCN(Cc2ccc(-c3ccc(CN4CCCN(C)CC4)cc3F)cc2)CC1,
0.769 µM,1.3 µM,,CN1CCCN(Cc2ccc(-c3ccc(N4CCN(C)CC4)cc3)cc2)CC1,
0.195 µM,0.251 µM,,CN1CCCN(Cc2ccc(-c3ccc(C(=O)N4CCCN(C)CC4)cc3)cc2)CC1,
0.259 µM,0.255 µM,125000 M⁻¹ s⁻¹,CN1CCCN(Cc2ccc(-c3cc(F)c(CN4CCCN(C)CC4)c(F)c3)cc2)CC1,
0.088 µM,0.268 µM,235000 M⁻¹ s⁻¹,CN1CCCN(Cc2ccc(-c3ccc(CN4CCCN(C)CC4)c(Cl)c3)cc2)CC1,
0.382 µM,0.457 µM,94000 M⁻¹ s⁻¹,CN1CCCN(Cc2ccc(-c3ccc(CN4CCCN(C)CC4)cc3)cc2)CC1,Activity (MDA-MB-415 [4]): Active; GI50 at 72 h [5]: 31 µM; %max [5]: 64%; GI50 at 72 h [6]: 27 µM; %max [6]: 77%; IC50 (Choline kinase alpha [16]): 2 µM; %max (MDA-MB-468 [10]): 163%; GI50 (MDA-MB-468 [10]): 9 µM; %max (MDA-MB-415 [11]): 158%; GI50 (MDA-MB-415 [11]): 4 µM; Activity [12]: Non-toxic
0.01 µM,0.066 µM,676000 M⁻¹ s⁻¹,CN1CCCN(Cc2ccc(-c3ccc(CN4CCCN(C)CC4)cc3C#N)cc2)CC1,
